Results: PubChem BioAssay AID588510 (Broad Institute, 2011)

Target: Protein LANA1 (Human herpesvirus 8 type P (isolate GK18)) (UniProt Q9QR71)
Experiment: GST-LANA peptide binding to nucleosomes, inhibition – biochemical, ELISA, dry powder samples, orthogonal assay, dose response (AID 588510)
Conditions: GST-LANA 1-23 binding to nucleosomes, ELISA 450 nm; series mostly up to 50 µM; activity (ratio to control): at the top concentration; call rule not given here
In short: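 System: purified nucleosomes plus GST-LANA 1-23 peptide; medium: Milk blocking of wells; times: compound plus GST-LANA 90 min 4 °C, substrate 30 min RT; technique: ELISA absorbance at 450 nm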

Chain of Protein LANA1 (Human herpesvirus 8 type P (isolate GK18)) (Q9QR71 whole entry, looked up): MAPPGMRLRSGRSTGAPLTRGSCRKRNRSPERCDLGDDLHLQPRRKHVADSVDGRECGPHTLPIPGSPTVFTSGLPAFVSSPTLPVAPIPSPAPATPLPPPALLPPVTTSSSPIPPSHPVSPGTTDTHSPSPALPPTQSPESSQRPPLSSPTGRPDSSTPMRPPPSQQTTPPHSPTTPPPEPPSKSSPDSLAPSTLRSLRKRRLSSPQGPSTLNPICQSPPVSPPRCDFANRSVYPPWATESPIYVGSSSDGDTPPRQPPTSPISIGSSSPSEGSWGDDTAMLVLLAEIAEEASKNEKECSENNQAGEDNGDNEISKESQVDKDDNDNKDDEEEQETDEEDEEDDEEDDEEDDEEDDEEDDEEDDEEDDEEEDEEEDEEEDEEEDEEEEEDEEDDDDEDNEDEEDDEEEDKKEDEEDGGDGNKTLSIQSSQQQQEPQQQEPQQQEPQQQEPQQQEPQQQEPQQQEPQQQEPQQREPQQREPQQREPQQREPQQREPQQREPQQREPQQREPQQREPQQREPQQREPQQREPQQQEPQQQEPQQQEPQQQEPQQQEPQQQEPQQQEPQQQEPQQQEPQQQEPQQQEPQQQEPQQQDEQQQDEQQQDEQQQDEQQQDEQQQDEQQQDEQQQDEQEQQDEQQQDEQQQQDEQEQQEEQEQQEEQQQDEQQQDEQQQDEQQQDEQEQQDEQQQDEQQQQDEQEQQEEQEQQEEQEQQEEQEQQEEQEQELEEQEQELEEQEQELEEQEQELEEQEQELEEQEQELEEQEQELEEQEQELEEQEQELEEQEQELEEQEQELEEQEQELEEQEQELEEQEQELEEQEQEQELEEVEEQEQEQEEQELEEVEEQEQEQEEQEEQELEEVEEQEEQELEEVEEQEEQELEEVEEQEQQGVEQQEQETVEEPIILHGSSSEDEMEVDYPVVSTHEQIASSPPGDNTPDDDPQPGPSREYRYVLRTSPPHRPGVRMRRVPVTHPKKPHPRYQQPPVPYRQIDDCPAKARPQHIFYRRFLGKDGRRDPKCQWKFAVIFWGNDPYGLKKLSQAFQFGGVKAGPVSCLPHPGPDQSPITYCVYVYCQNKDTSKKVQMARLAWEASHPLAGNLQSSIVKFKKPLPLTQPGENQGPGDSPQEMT

Activity (ratio to control), inactive:
Cc1cccc(N2C(=O)c3cccc4c(N(C)CCO)ccc(c34)C2=O)c1 114%
Cc1cc(C)c2nc(C(F)(F)F)nc(NCCCN3CCCC3=O)c2c1 95.3%
O=C(CCCN1C(=O)c2cccc3cccc(c23)C1=O)N1CCN(c2ccccc2)CC1 130%
Clc1ccc(-c2nnc3sc(-c4ccc(Br)o4)nn23)cc1 97.5%
CC(=O)Nc1ccc(-c2cn3ccsc3n2)cc1 127%
CC(C)(C)C1(C)OC(=O)C(=Cc2ccc(OCC(=O)Nc3ccccc3)cc2)C(=O)O1 (stereo not drawn) 94.4%
Cc1ccc(Cl)cc1N1CCN(C(=O)C2CCN(S(C)(=O)=O)CC2)CC1 99.1%
COc1ccc2ccccc2c1C(O)c1nccn1C (stereo not drawn) 92.2%
O=S(=O)(Nc1cc(Cl)ccc1N1CCOCC1)c1ccccc1Cl 105%
Cc1cc(C)cc(NS(=O)(=O)c2ccc3c(c2)C(C)(C)C(=O)N3C)c1 99.5%
COc1ccc(C2C=C(c3ccc(Br)cc3)Nc3nc(NS(C)(=O)=O)nn32)cc1 (stereo not drawn) 99.7%
CC1Cc2ccccc2N1C(=O)CSc1ncccn1 (stereo not drawn) 140%
CC(=O)Nc1cccc(N)c1 97.2%
